Results gathered from unrelated publications.
Each line is one published result; the experiments were not run side by side.

| Compound | tested on | test | test system | conditions | measurement | result |
| --- | --- | --- | --- | --- | --- | --- |
| Cc1sc2c(c1C)C(c1ccc(Cl)cc1)=N[C@@H](CC(=O)OC(C)(C)C)c1nnc(C)n1-2 | Jurkat | cell growth or viability, ATP luminescence | – | 72 h | IC50 | 1.01 µM |
| Oc1c(Cl)cc(Cl)cc1-c1[nH]c(Cl)c(Cl)c1Cl | Pseudomonas aeruginosa | microbial growth | ATCC27853 | – | MIC | 64 µM |
| COc1c(N2CC3CCCNC3C2)c(F)cc2c(=O)c(C(=O)OCc3cnc([N+](=O)[O-])s3)cn(C3CC3)c12 (centres unmarked) | Pseudomonas aeruginosa | microbial growth | ATCC27853 | – | MIC | 6 µM |
| O=c1ccc2nc3ccc(O)cc3oc-2c1 | Pseudomonas aeruginosa | microbial growth | – | 24 h | MIC | > 32 µg/mL |
| COc1c(N2C[C@@H]3CCCN[C@@H]3C2)c(F)cc2c(=O)c(C(=O)O)cn(C3CC3)c12 | Mycobacteroides abscessus | microbial growth | ATCC19977 | – | MIC | 1 µM |
| N.N.[Cl][Pt][Cl] | PLC | cell growth or viability, MTT | – | 72 h | IC50 | 8.21 µM |
| O=c1ccc2nc3ccc(OCc4ccc([N+](=O)[O-])o4)cc3oc-2c1 | Pseudomonas aeruginosa | microbial growth | – | 24 h | MIC | > 32 µg/mL |
| Oc1c(Br)cc(Br)cc1-c1[nH]c(Br)c(Br)c1Br | Pseudomonas aeruginosa | microbial growth | ATCC27853 | – | MIC | 64 µM |
